Measured values published in ChEMBL document CHEMBL1821639, “Exploring Left-Hand-Side substitutions in the benzoxazinone series of 4-amino-piperidine bacterial type IIa topoisomerase inhibitors” (Bioorg Med Chem Lett, 2011).
In brackets after ≈: the same amount, converted by molar mass.

Assays:
[1] = Lipophilicity, log D of the compound by shake flask method using LC-MS analysis; format: physicochemical; details: octanol/water
Procedure, shortened: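 Shake-flask partitioning, experimental, with LC–MS quantitation.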

Staphylococcus aureus = assay: Antibacterial activity against Staphylococcus aureus after 24 hrs by CLSI method; format: functional
Procedure, shortened: (§1)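 Broth dilution per CLSI; compounds in DMSO, 10 doubling dilutions. Organisms grown overnight on agar, suspended in suitable liquid medium to 0.5 McFarland, then diluted 1 in 10 for final inoculum.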

Streptococcus pneumoniae = assay: Antibacterial activity against Streptococcus pneumoniae after 24 hrs by CLSI method; format: functional; procedure, shortened: as §1
Streptococcus pyogenes = assay: Antibacterial activity against Streptococcus pyogenes after 24 hrs by CLSI method; format: functional; procedure, shortened: as §1
Haemophilus influenzae = assay: Antibacterial activity against Haemophilus influenzae after 24 hrs by CLSI method; format: functional; procedure, shortened: as §1
Moraxella catarrhalis = assay: Antibacterial activity against Moraxella catarrhalis after 24 hrs by CLSI method; format: functional; procedure, shortened: as §1
Pseudomonas aeruginosa = assay: Antibacterial activity against Pseudomonas aeruginosa after 24 hrs by CLSI method; format: functional; procedure, shortened: as §1
Escherichia coli [2] = assay: Antibacterial activity against Escherichia coli after 24 hrs by CLSI method; format: functional; procedure, shortened: as §1
Escherichia coli [3] = assay: Antibacterial activity against TolC-deficient Escherichia coli after 24 hrs by CLSI method; format: functional; procedure, shortened: as §1
Klebsiella pneumoniae = assay: Antibacterial activity against Klebsiella pneumoniae after 24 hrs by CLSI method; format: functional; procedure, shortened: as §1
[4] = Inhibition of ParC in reconstituted Escherichia coli ParC/ParE assessed as ParE ATPase activity after 24 hrs by ammonium molybdate/malachite green method
[5] = target: Voltage-gated inwardly rectifying potassium channel KCNH2 (Homo sapiens, UniProt Q12809); assay: Inhibition of human ERG by electrophysiological assay
[6] = Inhibition of Escherichia coli DNA gyrase supercoiling activity

Sequence of Voltage-gated inwardly rectifying potassium channel KCNH2 (Q12809 whole entry): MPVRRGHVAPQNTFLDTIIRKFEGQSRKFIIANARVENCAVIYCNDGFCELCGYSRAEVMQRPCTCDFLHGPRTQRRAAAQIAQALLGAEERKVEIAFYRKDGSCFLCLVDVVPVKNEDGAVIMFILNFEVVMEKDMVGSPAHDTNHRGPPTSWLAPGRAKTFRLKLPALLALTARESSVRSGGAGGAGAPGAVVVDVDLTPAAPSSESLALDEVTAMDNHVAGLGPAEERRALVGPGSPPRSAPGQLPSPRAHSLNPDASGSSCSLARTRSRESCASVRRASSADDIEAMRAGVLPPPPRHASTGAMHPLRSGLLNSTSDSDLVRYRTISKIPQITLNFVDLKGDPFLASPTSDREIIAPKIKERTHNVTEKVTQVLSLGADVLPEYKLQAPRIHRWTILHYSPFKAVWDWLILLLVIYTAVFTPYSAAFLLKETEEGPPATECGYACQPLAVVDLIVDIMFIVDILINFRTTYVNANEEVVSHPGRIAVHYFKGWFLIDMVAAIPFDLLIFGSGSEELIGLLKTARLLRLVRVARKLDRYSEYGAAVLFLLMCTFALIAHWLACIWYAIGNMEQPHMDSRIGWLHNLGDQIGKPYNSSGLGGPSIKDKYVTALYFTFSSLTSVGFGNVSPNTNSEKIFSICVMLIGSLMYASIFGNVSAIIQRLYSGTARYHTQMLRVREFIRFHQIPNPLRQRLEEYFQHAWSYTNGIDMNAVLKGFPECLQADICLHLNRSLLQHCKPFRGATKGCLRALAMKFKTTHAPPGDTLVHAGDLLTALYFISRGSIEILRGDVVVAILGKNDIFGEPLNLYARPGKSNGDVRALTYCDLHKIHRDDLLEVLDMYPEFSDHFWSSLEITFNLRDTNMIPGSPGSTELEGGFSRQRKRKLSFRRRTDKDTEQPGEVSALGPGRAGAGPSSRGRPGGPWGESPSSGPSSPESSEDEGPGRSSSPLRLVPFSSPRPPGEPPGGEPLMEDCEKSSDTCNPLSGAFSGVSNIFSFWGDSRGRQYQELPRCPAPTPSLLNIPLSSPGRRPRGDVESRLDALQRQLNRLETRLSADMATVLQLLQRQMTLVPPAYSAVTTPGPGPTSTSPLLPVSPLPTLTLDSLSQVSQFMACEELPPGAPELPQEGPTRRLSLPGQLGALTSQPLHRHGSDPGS

| SMILES | logD [1] | MIC (Staphylococcus aureus) | MIC (Streptococcus pneumoniae) | MIC (Streptococcus pyogenes) | MIC (Haemophilus influenzae) | MIC (Moraxella catarrhalis) | MIC (Pseudomonas aeruginosa) | MIC (Escherichia coli [2]) | MIC (Escherichia coli [3]) | MIC (Klebsiella pneumoniae) | IC50 [4] | IC50 [5] | IC50 [6] |
| --- | --- | --- | --- | --- | --- | --- | --- | --- | --- | --- | --- | --- | --- |
| O=C1COc2ccc(CNC3CCN(CCN4C(=O)COc5ccc(C(=O)O)cc54)CC3)nc2N1 | -1.6 | > 13.5 µM | > 13.5 µM | > 13.5 µM | > 13.5 µM | > 13.5 µM | > 13.5 µM | > 13.5 µM | > 12.7 µM | > 13.5 µM | 4680 nM | – | – |
| COC(=O)c1ccc2c(c1)N(CCN1CCC(NCc3ccc4c(n3)NC(=O)CO4)CC1)C(=O)CO2 | 0.8 | 1 µM (≈ 0.496 µg/mL) | 8.1 µM (≈ 4.01 µg/mL) | 2 µM (≈ 0.991 µg/mL) | 0.5 µM (≈ 0.248 µg/mL) | 0.1 µM (≈ 0.0496 µg/mL) | > 16.1 µM | 4 µM (≈ 1.98 µg/mL) | 0.1 µM (≈ 0.0496 µg/mL) | 16.1 µM (≈ 7.98 µg/mL) | 78 nM | – | – |
| O=C1COc2ccc(CNC3CCN(CCN4C(=O)COc5ccc(-c6ccco6)cc54)CC3)nc2N1 | 2.2 | 0.5 µM (≈ 0.252 µg/mL) | 0.5 µM (≈ 0.252 µg/mL) | 2 µM (≈ 1.01 µg/mL) | 0.3 µM (≈ 0.151 µg/mL) | 0.06 µM (≈ 0.0302 µg/mL) | 15.9 µM (≈ 8.01 µg/mL) | 2 µM (≈ 1.01 µg/mL) | 0.06 µM (≈ 0.0302 µg/mL) | 15.9 µM (≈ 8.01 µg/mL) | 18 nM | – | – |
| O=C1COc2ccc(CNC3CCN(CCN4C(=O)COc5ccc(-n6cnnn6)cc54)CC3)nc2N1 | -0.8 | > 10.9 µM | > 10.9 µM | > 10.9 µM | > 10.9 µM | > 10.9 µM | > 10.9 µM | > 10.9 µM | > 10.9 µM | > 10.9 µM | 353 nM | > 100000 nM | – |
| N#Cc1ccc2c(c1)N(CCN1CCC(NCc3ccc4c(n3)NC(=O)CO4)CC1)C(=O)CO2 | 0.2 | 0.3 µM (≈ 0.139 µg/mL) | 0.8 µM (≈ 0.37 µg/mL) | 0.3 µM (≈ 0.139 µg/mL) | 0.1 µM (≈ 0.0463 µg/mL) | – | 3.8 µM (≈ 1.76 µg/mL) | 0.5 µM (≈ 0.231 µg/mL) | < 0.02 µM | 4.3 µM (≈ 1.99 µg/mL) | 36 nM | – | 3.2 nM |
| O=C1COc2ccc(CNC3CCN(CCN4C(=O)COc5ccc(Br)cc54)CC3)nc2N1 | 1.4 | 0.1 µM (≈ 0.0516 µg/mL) | 0.3 µM (≈ 0.155 µg/mL) | – | 0.1 µM (≈ 0.0516 µg/mL) | < 0.015 µM | 7.7 µM (≈ 3.98 µg/mL) | 0.5 µM (≈ 0.258 µg/mL) | < 0.02 µM | 3.9 µM (≈ 2.01 µg/mL) | 18 nM | – | – |
| CCS(=O)(=O)c1ccc2c(c1)N(CCN1CCC(NCc3ccc4c(n3)NC(=O)CO4)CC1)C(=O)CO2 | -0.1 | > 15.1 µM | > 15.1 µM | 15.1 µM (≈ 8 µg/mL) | 7.6 µM (≈ 4.03 µg/mL) | 7.6 µM (≈ 4.03 µg/mL) | > 15.1 µM | > 15.1 µM | 1.9 µM (≈ 1.01 µg/mL) | – | – | – | – |
| O=C1COc2ccc(CNC3CCN(CCN4C(=O)COc5ccc(O)cc54)CC3)nc2N1 | 0.5 | 17.7 µM (≈ 8.03 µg/mL) | 8.8 µM (≈ 3.99 µg/mL) | 1.1 µM (≈ 0.499 µg/mL) | 0.3 µM (≈ 0.136 µg/mL) | 0.1 µM (≈ 0.0453 µg/mL) | 17.7 µM (≈ 8.03 µg/mL) | 4.4 µM (≈ 2 µg/mL) | 0.1 µM (≈ 0.0453 µg/mL) | > 17.7 µM | 36 nM | – | – |
| O=C1COc2ccc(CNC3CCN(CCN4C(=O)COc5ccc(NC(=O)C(F)(F)F)cc54)CC3)nc2N1 | 0.2 | > 16.1 µM | > 16.1 µM | > 16.1 µM | 16.1 µM (≈ 8.83 µg/mL) | 16.1 µM (≈ 8.83 µg/mL) | > 16.1 µM | > 16.1 µM | 8.1 µM (≈ 4.44 µg/mL) | > 16.1 µM | – | > 100000 nM | – |
| O=C1COc2ccc(CNC3CCN(CCN4C(=O)COc5ccc(Cl)cc54)CC3)nc2N1 | 1.3 | 0.3 µM (≈ 0.142 µg/mL) | 0.5 µM (≈ 0.236 µg/mL) | 0.5 µM (≈ 0.236 µg/mL) | 0.1 µM (≈ 0.0472 µg/mL) | 0.1 µM (≈ 0.0472 µg/mL) | 4.2 µM (≈ 1.98 µg/mL) | 0.5 µM (≈ 0.236 µg/mL) | < 0.02 µM | – | 23 nM | – | – |
| O=C1COc2ccc(CNC3CCN(CCN4C(=O)COc5ccc(OC(F)(F)F)cc54)CC3)nc2N1 | 1.8 | 1 µM (≈ 0.521 µg/mL) | 1 µM (≈ 0.521 µg/mL) | 1 µM (≈ 0.521 µg/mL) | 0.1 µM (≈ 0.0521 µg/mL) | 0.1 µM (≈ 0.0521 µg/mL) | 15.3 µM (≈ 7.98 µg/mL) | 3.8 µM (≈ 1.98 µg/mL) | 0.1 µM (≈ 0.0521 µg/mL) | – | – | – | – |
| CC(=O)c1ccc2c(c1)N(CCN1CCC(NCc3ccc4c(n3)NC(=O)CO4)CC1)C(=O)CO2 | 0.4 | 1 µM (≈ 0.48 µg/mL) | 2.1 µM (≈ 1.01 µg/mL) | 1 µM (≈ 0.48 µg/mL) | 0.3 µM (≈ 0.144 µg/mL) | 0.3 µM (≈ 0.144 µg/mL) | 16.7 µM (≈ 8.01 µg/mL) | 2.1 µM (≈ 1.01 µg/mL) | 0.1 µM (≈ 0.048 µg/mL) | – | – | – | – |
| COc1ccc2c(c1)N(CCN1CCC(NCc3ccc4c(n3)NC(=O)CO4)CC1)C(=O)CO2 | 0.9 | 0.3 µM (≈ 0.14 µg/mL) | 1.1 µM (≈ 0.514 µg/mL) | – | 0.1 µM (≈ 0.0468 µg/mL) | 0.1 µM (≈ 0.0468 µg/mL) | 8.6 µM (≈ 4.02 µg/mL) | 0.5 µM (≈ 0.234 µg/mL) | 0.1 µM (≈ 0.0468 µg/mL) | – | – | – | 5 nM |
| O=C1COc2ccc(CNC3CCN(CCN4C(=O)COc5ccc([N+](=O)[O-])cc54)CC3)nc2N1 | – | 0.3 µM (≈ 0.145 µg/mL) | 0.5 µM (≈ 0.241 µg/mL) | 0.3 µM (≈ 0.145 µg/mL) | 0.1 µM (≈ 0.0482 µg/mL) | – | 5.9 µM (≈ 2.85 µg/mL) | 0.5 µM (≈ 0.241 µg/mL) | < 0.02 µM | – | – | – | – |
| CC(O)c1ccc2c(c1)N(CCN1CCC(NCc3ccc4c(n3)NC(=O)CO4)CC1)C(=O)CO2 (configuration not stated) | 0.3 | > 16.6 µM | > 16.6 µM | > 16.6 µM | 4.2 µM (≈ 2.02 µg/mL) | > 16.6 µM | > 16.6 µM | > 16.6 µM | 1.1 µM (≈ 0.53 µg/mL) | > 16.6 µM | – | – | – |
| O=C1COc2ccc(CNC3CCN(CCN4C(=O)COc5ccc(F)cc54)CC3)nc2N1 | 0.9 | 0.6 µM (≈ 0.273 µg/mL) | 1.1 µM (≈ 0.501 µg/mL) | 0.5 µM (≈ 0.228 µg/mL) | 0.1 µM (≈ 0.0455 µg/mL) | – | 6.2 µM (≈ 2.82 µg/mL) | 0.6 µM (≈ 0.273 µg/mL) | 0.1 µM (≈ 0.0455 µg/mL) | – | – | – | – |
| CN(C)S(=O)(=O)c1ccc2c(c1)N(CCN1CCC(NCc3ccc4c(n3)NC(=O)CO4)CC1)C(=O)CO2 | 0.2 | > 14.6 µM | > 14.6 µM | > 14.6 µM | 14.7 µM (≈ 8.01 µg/mL) | > 14.6 µM | > 14.6 µM | > 14.6 µM | 7.3 µM (≈ 3.98 µg/mL) | – | – | – | – |
| CS(=O)(=O)c1ccc2c(c1)N(CCN1CCC(NCc3ccc4c(n3)NC(=O)CO4)CC1)C(=O)CO2 | -0.5 | > 15.5 µM | 15.5 µM (≈ 7.99 µg/mL) | 15.5 µM (≈ 7.99 µg/mL) | 3.9 µM (≈ 2.01 µg/mL) | 3.9 µM (≈ 2.01 µg/mL) | > 15.5 µM | > 15.5 µM | 1 µM (≈ 0.516 µg/mL) | – | – | – | – |
